Columns and labels:
Homo sapiens [1] = experiment: Tmax in human plasma assessed as total radioactivity at 30 mg, po single dose; format: ADME, organism-based; design: dosed compound name [14C]SB-649868; settings: in vivo
Summary of the method: (§1)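 Eight healthy men given one oral capsule of [14C] drug, 30 mg (approx. 70 µCi), with 160 ml water. Blood in K-EDTA tubes from pre-dose to 96 h, chilled and spun at 4°C. Plasma read by LSC in triplicate 0.25 ml aliquots, quench-corrected and background-subtracted. Noncompartmental analysis: Cmax and tmax read from the data, t1/2 = ln2/λz, AUC by linear-up/log-down trapezoids. Geometric means.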

[2] = Drug excretion in human urine at 30 mg, po single dose measured at 0 to 120 hrs; format: ADME, organism-based; design: dosed compound name [14C]SB-649868; settings: in vivo
Summary of the method: (§2)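 After one oral 30 mg [14C] dose in eight healthy men, urine was collected at 0–6, 6–12 and 12–24 h, then every 24 h to 216 h. Feces were collected every 24 h to 216 h and homogenized 1:1 with water. Radioactivity was counted by LSC in triplicate aliquots. Results given as cumulative % of dose, mean (S.D.).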

[3] = Drug excretion in human feces at 30 mg, po single dose measured at 0 to 96 hrs; format: ADME, organism-based; design: dosed compound name [14C]SB-649868; settings: in vivo; summary of the method: as §2
[4] = Drug excretion in human feces at 30 mg, po single dose measured at 0 to 144 hrs; format: ADME, organism-based; design: dosed compound name [14C]SB-649868; settings: in vivo; summary of the method: as §2
Homo sapiens [5] = experiment: Apparent half life in human plasma assessed as total radioactivity at 30 mg, po single dose; format: ADME, organism-based; design: dosed compound name [14C]SB-649868; settings: in vivo; summary of the method: as §1
Homo sapiens [6] = experiment: Total drug excretion in human at 30 mg, po single dose measured at 0 to 24 hrs; format: ADME, organism-based; design: dosed compound name [14C]SB-649868; settings: in vivo; summary of the method: as §2
[7] = Drug excretion in human urine at 30 mg, po single dose measured at 0 to 96 hrs; format: ADME, organism-based; design: dosed compound name [14C]SB-649868; settings: in vivo; summary of the method: as §2
[8] = Drug excretion in human feces at 30 mg, po single dose measured at 0 to 72 hrs; format: ADME, organism-based; design: dosed compound name [14C]SB-649868; settings: in vivo; summary of the method: as §2
[9] = Drug excretion in human urine at 30 mg, po single dose measured at 0 to 12 hrs; format: ADME, organism-based; design: dosed compound name [14C]SB-649868; settings: in vivo; summary of the method: as §2
[10] = Drug excretion in human urine at 30 mg, po single dose measured at 0 to 24 hrs; format: ADME, organism-based; design: dosed compound name [14C]SB-649868; settings: in vivo; summary of the method: as §2
Homo sapiens [11] = experiment: Total drug excretion in human at 30 mg, po single dose measured at 0 to 192 hrs; format: ADME, organism-based; design: dosed compound name [14C]SB-649868; settings: in vivo; summary of the method: as §2
[12] = Drug excretion in human feces at 30 mg, po single dose measured at 0 to 24 hrs; format: ADME, organism-based; design: dosed compound name [14C]SB-649868; settings: in vivo; summary of the method: as §2
[13] = Drug excretion in human feces at 30 mg, po single dose measured at 0 to 192 hrs; format: ADME, organism-based; design: dosed compound name [14C]SB-649868; settings: in vivo; summary of the method: as §2
[14] = Drug excretion in human urine at 30 mg, po single dose measured at 0 to 72 hrs; format: ADME, organism-based; design: dosed compound name [14C]SB-649868; settings: in vivo; summary of the method: as §2
[15] = Drug excretion in human urine at 30 mg, po single dose measured at 0 to 168 hrs; format: ADME, organism-based; design: dosed compound name [14C]SB-649868; settings: in vivo; summary of the method: as §2
[16] = Drug excretion in human feces at 30 mg, po single dose measured at 0 to 216 hrs; format: ADME, organism-based; design: dosed compound name [14C]SB-649868; settings: in vivo; summary of the method: as §2
Homo sapiens [17] = experiment: AUC (0 to infinity) in human plasma assessed as total radioactivity at 30 mg, po single dose; format: ADME, organism-based; design: dosed compound name [14C]SB-649868; settings: in vivo; summary of the method: as §1
Homo sapiens [18] = experiment: AUC (0 to t) in human plasma assessed as total radioactivity at 30 mg, po single dose; format: ADME, organism-based; design: dosed compound name [14C]SB-649868; settings: in vivo; summary of the method: as §1
[19] = Drug excretion in human urine at 30 mg, po single dose measured at 0 to 48 hrs; format: ADME, organism-based; design: dosed compound name [14C]SB-649868; settings: in vivo; summary of the method: as §2
Homo sapiens [20] = experiment: Total drug excretion in human at 30 mg, po single dose measured at 0 to 72 hrs; format: ADME, organism-based; design: dosed compound name [14C]SB-649868; settings: in vivo
Summary of the method: (§3)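 Healthy male volunteers (n=8) given single oral 30 mg (approx. 70 µCi) [14C]-labelled dose in a capsule with 160 ml water. Urine collected pre-dose, 0–6, 6–12, 12–24 h, then 24 h intervals to 216 h; feces at 24 h intervals to 216 h, homogenized 1:1 with water. Triplicate aliquots counted by LSC with quench correction and background subtraction; cumulative excretion expressed as % of dose.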

Homo sapiens [21] = experiment: Cmax in human plasma assessed as total radioactivity at 30 mg, po single dose; format: ADME, organism-based; design: dosed compound name [14C]SB-649868; settings: in vivo; summary of the method: as §1
Homo sapiens [22] = experiment: Total drug excretion in human at 30 mg, po single dose measured at 0 to 12 hrs; format: ADME, organism-based; design: dosed compound name [14C]SB-649868; settings: in vivo; summary of the method: as §2
[23] = Drug excretion in human feces at 30 mg, po single dose measured at 0 to 168 hrs; format: ADME, organism-based; design: dosed compound name [14C]SB-649868; settings: in vivo; summary of the method: as §2
[24] = Drug excretion in human urine at 30 mg, po single dose measured at 0 to 192 hrs; format: ADME, organism-based; design: dosed compound name [14C]SB-649868; settings: in vivo; summary of the method: as §2
[25] = Drug excretion in human urine at 30 mg, po single dose measured at 0 to 6 hrs; format: ADME, organism-based; design: dosed compound name [14C]SB-649868; settings: in vivo; summary of the method: as §2
Homo sapiens [26] = experiment: Total drug excretion in human at 30 mg, po single dose measured at 0 to 216 hrs; format: ADME, organism-based; design: dosed compound name [14C]SB-649868; settings: in vivo; summary of the method: as §2
Homo sapiens [27] = experiment: Total drug excretion in human at 30 mg, po single dose measured at 0 to 168 hrs; format: ADME, organism-based; design: dosed compound name [14C]SB-649868; settings: in vivo; summary of the method: as §2
Homo sapiens [28] = experiment: Total drug excretion in human at 30 mg, po single dose measured at 0 to 6 hrs; format: ADME, organism-based; design: dosed compound name [14C]SB-649868; settings: in vivo; summary of the method: as §3
[29] = Drug excretion in human feces at 30 mg, po single dose measured at 0 to 48 hrs; format: ADME, organism-based; design: dosed compound name [14C]SB-649868; settings: in vivo; summary of the method: as §2
Homo sapiens [30] = experiment: Total drug excretion in human at 30 mg, po single dose measured at 0 to 96 hrs; format: ADME, organism-based; design: dosed compound name [14C]SB-649868; settings: in vivo; summary of the method: as §3
[31] = Drug excretion in human urine at 30 mg, po single dose measured at 0 to 144 hrs; format: ADME, organism-based; design: dosed compound name [14C]SB-649868; settings: in vivo; summary of the method: as §2
[32] = Drug excretion in human urine at 30 mg, po single dose measured at 0 to 216 hrs; format: ADME, organism-based; design: dosed compound name [14C]SB-649868; settings: in vivo; summary of the method: as §2
Homo sapiens [33] = experiment: Total drug excretion in human at 30 mg, po single dose measured at 0 to 48 hrs; format: ADME, organism-based; design: dosed compound name [14C]SB-649868; settings: in vivo; summary of the method: as §2
Homo sapiens [34] = experiment: Total drug excretion in human at 30 mg, po single dose measured at 0 to 144 hrs; format: ADME, organism-based; design: dosed compound name [14C]SB-649868; settings: in vivo; summary of the method: as §2
Homo sapiens [35] = experiment: Total drug excretion in human at 30 mg, po single dose measured at 0 to 120 hrs; format: ADME, organism-based; design: dosed compound name [14C]SB-649868; settings: in vivo; summary of the method: as §2
[36] = Drug excretion in human feces at 30 mg, po single dose measured at 0 to 120 hrs; format: ADME, organism-based; design: dosed compound name [14C]SB-649868; settings: in vivo; summary of the method: as §2
[37] = Drug level in human urine treated with [14C]SB-649868 at 30 mg, po single dose after 0 to 72 hrs by HPLC-MSn analysis; settings: in vivo, 0-72 h

C[14c]1nc(C(=O)N2CCCC[C@H]2CNC(=O)c2cccc3occc23)c(-c2ccc(F)cc2)s1
Radiolabel recovery (Homo sapiens [1]): 4 h
Radiolabel recovery [2]: 11.7%
Radiolabel recovery [3]: 69.6%
Radiolabel recovery [4]: 76.8%
Radiolabel recovery (Homo sapiens [5]): 39.3 h
Radiolabel recovery (Homo sapiens [6]): 10.8%
Radiolabel recovery [7]: 11.6%
Radiolabel recovery [8]: 60%
Radiolabel recovery [9]: 5.9%
Radiolabel recovery [10]: 8.9%
Radiolabel recovery (Homo sapiens [11]): 90.5%
Radiolabel recovery [12]: 1.9%
Radiolabel recovery [13]: 78.5%
Radiolabel recovery [14]: 11.3%
Radiolabel recovery [15]: 11.9%
Radiolabel recovery [16]: 79.1%
Radiolabel recovery (Homo sapiens [17]): 37.3 ugequiv.hr/ml
Radiolabel recovery (Homo sapiens [18]): 31 ugequiv.hr/ml
Radiolabel recovery [19]: 10.7%
Radiolabel recovery (Homo sapiens [20]): 71.3%
Radiolabel recovery (Homo sapiens [21]): 1.66 ugequiv/ml
Radiolabel recovery (Homo sapiens [22]): 5.9%
Radiolabel recovery [23]: 77.7%
Radiolabel recovery [24]: 12%
Radiolabel recovery [25]: 2.3%
Radiolabel recovery (Homo sapiens [26]): 91.1%
Radiolabel recovery (Homo sapiens [27]): 89.7%
Radiolabel recovery (Homo sapiens [28]): 2.3%
Radiolabel recovery [29]: 36.8%
Radiolabel recovery (Homo sapiens [30]): 81.2%
Radiolabel recovery [31]: 11.9%
Radiolabel recovery [32]: 12%
Radiolabel recovery (Homo sapiens [33]): 47.5%
Radiolabel recovery (Homo sapiens [34]): 88.7%
Radiolabel recovery (Homo sapiens [35]): 87.3%
Radiolabel recovery [36]: 75.6%

Cc1nc(C(=O)N2CCCC[C@H]2CNC(=O)c2cccc3oc(O)cc23)c(-c2ccc(F)cc2)s1
Compound recovery [37]: 0.6%
